# Compound activity as filed in PubChem.
# Hep lipid drop: inhibitors of hepatocyte lipid droplet formation, primary screen, imaging, high-throughput imaging, BODIPY stain; inhibition, % at 6.5 µM; AML12 mouse hepatocytes, oleate lipid droplets; 240,000 compounds, 0.4% hits;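 active = lipid droplet intensity inhibited by at least 50%, with more than 500 cells counted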
#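 Assay system: AML12 mouse liver cells | Compound dosing: One dose, 6.5 µM compound | Read-out basis: Droplet intensity reduction, % inhibition | Measured by: Fluorescence imaging, 20x objective, two fields per well | Schedule: Overnight treatment with compound plus oleate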
# Rce1 inhib: yeast Rce1p protease inhibitors, primary screen, biochemical, fluorescence, cell-free homogeneous; calls only; yeast membranes, quenched prenylated peptide cleavage fluorescence; AID 2563, 2010; CAAX prenyl protease 2 (Saccharomyces cerevisiae (strain ATCC 204508 / S288c)), Q03530; 290,000 compounds, 0.27% hits;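 active = fall in fluorescence gain of 50% or more versus controls, with final raw signal at or below 3038400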
# proCasp3 act: activators of human procaspase-3 D3A mutant, primary screen, biochemical, absorbance, PC-3 D3A mutant, single concentration; Caspase-3 (Homo sapiens), P42574; 330,000 compounds, 0.11% hits; recombinant procaspase-3 D3A, Ac-DEVD-pNA absorbance 405 nm; activation, % at 8.5 µM;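 active = activation above the mean of all tested compounds plus 3 SD, cut at about 21% in these data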
# Target sequence (P42574 whole entry D9A/D28A/D175A): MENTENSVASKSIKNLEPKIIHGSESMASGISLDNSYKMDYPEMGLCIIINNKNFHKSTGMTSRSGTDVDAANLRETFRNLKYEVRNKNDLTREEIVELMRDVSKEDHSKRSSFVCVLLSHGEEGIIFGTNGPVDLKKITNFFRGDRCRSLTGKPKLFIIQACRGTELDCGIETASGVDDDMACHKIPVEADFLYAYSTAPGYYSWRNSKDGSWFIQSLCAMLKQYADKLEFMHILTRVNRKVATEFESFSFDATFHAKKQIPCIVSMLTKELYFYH
#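 Assay system – Procaspase-3 D3A mutant, all three cleavage aspartates alanine · Controls – DMSO-only low control, 5 µM PC-3 D3A high control · Schedule – 1 h compound preincubation, 2 h substrate hydrolysis at 25 °C · Signal – 405 nm absorbance of p-nitroaniline, reads at 0 and 120 min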
# procasp7 counter: procaspase-7 activators, primary screen, counter-screen for procaspase-3 activator project, biochemical, absorbance, HTS, human; Caspase-7 (Homo sapiens), P55210; recombinant procaspase-7, Ac-DEVD-pNA absorbance 405 nm; D23A/D198A/D206A triple mutant, cannot self-cleave; scale: DMSO 0, 5 µM enzyme 100; activation, % at 8.5 µM; 330,000 compounds, 0.093% hits; AID 463210, 2010;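 active = percent activation above the screen-wide mean plus 3 SD, cut at about 25% in these data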
# Target sequence (P55210 whole entry D23A/D198A/D206A): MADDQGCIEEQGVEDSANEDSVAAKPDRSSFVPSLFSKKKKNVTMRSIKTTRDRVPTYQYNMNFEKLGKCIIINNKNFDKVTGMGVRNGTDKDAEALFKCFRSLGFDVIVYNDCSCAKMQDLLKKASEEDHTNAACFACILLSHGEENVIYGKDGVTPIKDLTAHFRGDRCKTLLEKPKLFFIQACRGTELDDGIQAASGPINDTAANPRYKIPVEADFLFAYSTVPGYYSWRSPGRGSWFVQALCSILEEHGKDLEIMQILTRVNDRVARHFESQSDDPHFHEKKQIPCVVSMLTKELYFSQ
#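 Material: Procaspase-7 triple mutant (PC-7 D3A) | Quantity: 2 µM procaspase-7 mutant as dispensed | Reagent: DEVD-pNA substrate | Times: 1 h preincubation, 2 h reaction | Technique: 405 nm absorbance of p-nitroaniline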
# FXN GAA850 act: FXN promoter activators, primary screen, cell-based, luciferase luminescence, HEK293 lucGAA850; activation, % at 6 µM; 360,000 compounds, 0.56% hits; HEK293 lucGAA850 FXN promoter luciferase reporter, 24 h; percent of 10 µM SAHA response;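 active = activation above the average of all compounds screened plus 3 SD, cutoff fixed separately per campaign, cut at about 7.5% in these data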
# p-CIP stab down: p/CIP-EGFP fusion destabilizers, primary screen, fluorescence, F442A cells. Q05BA5. 16 h. decrease of EGFP signal, % at 10 µM. 290,000 compounds, 0.01% hits. AID 1984, 2009;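 active = EGFP signal decrease of at least 30% at 10 µM or well 3 SD below plate mean, unless failing retest; inactive = the rest, including hits failing retest or dose response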
# GAA30 counter: GAA30 FXN promoter activators, confirmation, counter-screen for GAA850 frataxin promoter activator project, cell-based, luminescence, HEK293, lucGAA30, triplicate | activation, % at 6 µM | AID 588350, 2011 | HEK293 lucGAA30 FXN promoter luciferase, 24 h; DMSO = 0%, 5 µM ipriflavone = 100% | 1,900 compounds, 66% hits | shares compounds with FXN GAA850 act;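 active = mean activation above the mean of solvent-only control wells plus 3 SD, cut at about 22% in these data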;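 note: counterscreen of GAA850 promoter hits where activity marks nonselective or luminescence artifacts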
# FXN GAA850 conf: FXN GAA850 promoter activators in reporter cells, confirmation, cell-based, luminescence, HEK293 lucGAA850, triplicate; 1,900 compounds, 86% hits; shares compounds with FXN GAA850 act; HEK293 lucGAA850 FXN promoter luciferase reporter, 24 h; 100% = activation by SAHA; AID 588351, 2011; activation, % at 6 µM;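 active = mean activation above a set limit taken from the primary screen, cut at about 8% in these data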
# A number is an active result; 0 = inactive; ? = inconclusive; - = not tested or not shown; + = active, no number. A selection: hits, their analogues and other compounds. The true share with any hit is near 1.2%.
SMILES,Hep lipid drop,Rce1 inhib,proCasp3 act,procasp7 counter,FXN GAA850 act,p-CIP stab down,GAA30 counter,FXN GAA850 conf
Cc1ccc2nc(Nc3ccc4[nH]c(=O)[nH]c4c3)c(-n3nc(C)cc3C)nc2c1,0,0,0,0,9.1,0,77,29
COc1cc(C#Cc2ccc3cc(CCO)oc(=O)c3c2)cc(OC)c1,-,-,0,0,7.8,-,106.4,37.6
CC(/C=C/c1ccco1)=N/NC(=O)OC(C)(C)C,0,-,0,0,8.8,0,68,27
CCNC(=O)C1CCCN(C(=O)c2ccc3ccccc3c2)CC1 (centres undefined),-,-,-,-,0,-,-,-
O=C(O)c1cccc(S(=O)(=O)N2CCN(S(=O)(=O)c3ccc4ccccc4c3)CC2)c1,-,-,-,-,0,-,-,-
Cc1cc(C(=O)Cn2ncc(Cl)c(Cl)c2=O)c(C)n1CC(F)(F)F,0,0,0,0,13.7,0,0,22.5
Cc1c(-c2nc(N)nc(Nc3ccccc3F)n2)oc2ccccc12,0,0,0,0,13.7,0,112.5,47.7
N#Cc1ccccc1Cn1c(=O)n(-c2ccc(CC(=O)NCc3ccco3)cc2)c(=O)c2sccc21,0,0,0,0,0,0,-,-
Fc1ccc(/C=N/Nc2ncnc3nc[nH]c23)cc1F,0,0,0,0,0,0,-,-
Clc1ccc(-c2cn3cc(Br)ccc3n2)cc1Cl,0,0,0,0,8.2,0,71,22
CCOC(=O)c1nc(S(C)(=O)=O)ncc1Cl,-,0,0,0,41,0,63,73
O=C(CSC(=S)N1CCCC1)N/N=C/c1c(O)[nH]c(=S)[nH]c1=O,-,-,0,0,0,-,-,-
Nc1ccc(-c2nc3ccc(N)cc3[nH]2)cc1,0,?,0,0,0,0,-,-
COc1ccc2c(c1)OC[C@H]1[C@H]2N2C(=O)CN(CCc3c[nH]c4ccccc34)C(=O)[C@@]2(C)[C@H]1c1ccccc1,-,-,0,0,7.8,-,22,18
CCOC(=O)CN1C(=O)S/C(=C/C=C/c2ccc(N(C)C)cc2)C1=O,0,0,0,0,8.0,0,78,34
O=C(NNC(=O)C12CC3CC(CC(C3)C1)C2)c1ccccn1,0,0,0,0,10,0,0,0
O=C(NCc1ccco1)c1cc(-c2ccccc2)on1,0,0,0,0,9.1,0,104.5,37.4
C=CCOC(=O)C1=C(C)NC(C)=C(C(=O)OCC=C)C1c1cn(-c2ccccc2)nc1-c1ccco1,0,0,0,0,13,0,0,0
Cc1cccc(NC(=S)N=Nc2c(O)n(CN3CCOCC3)c3ccccc23)c1C,0,0,0,0,0,0,-,-
C=CCNc1sc(C(=O)c2ccccc2)c(N)c1-c1nc2ccccc2s1,-,0,0,0,8.0,0,0,11
OC(c1ccc(-c2ccccc2)cc1)c1ncc(-c2ccccc2)[nH]1 (centres undefined),-,-,-,-,0,-,-,-
CC1(C(=O)Nc2ccccc2F)CCN1C(=O)Cc1cc(F)ccc1F (centres undefined),-,-,-,-,0,-,-,-
O=C(NCc1ccco1)c1cc(-c2cccs2)on1,-,0,0,0,25.9,0,150.2,55.6
Cc1cc(Cl)c2oc(C(=O)N3CCN(C(=O)c4ccco4)CC3)c(C)c2c1,0,+,0,0,9.8,0,114.3,39.6
CN(C)S(=O)(=O)c1cc(NC(=O)CSc2nn(-c3ccc(Cl)cc3)c(=S)s2)ccc1Cl,0,0,0,0,10.6,0,0,9.1
SMILES,Hep lipid drop,Rce1 inhib,proCasp3 act,procasp7 counter,FXN GAA850 act,p-CIP stab down,GAA30 counter,FXN GAA850 conf
COc1cc(OC)c(OC)cc1CCC(C)NCCC(c1ccccc1)c1ccccc1 (centres undefined),0,0,0,0,13,0,0,9.4
CCCCNc1nc(N)nc(-c2cc(Cl)ccc2O)n1,0,0,0,0,14.0,0,132.8,73.0
CCNC(=O)NC(=O)C(C)OC(=O)c1ccc(SC)cc1OC (centres undefined),0,0,0,0,0,0,-,-
CC[C@@]1(C(=O)OC)N[C@H](CN(C)C(=O)Nc2ccc(OC)cc2)[C@@H]2C(=O)N(Cc3ccccc3)C(=O)[C@@H]21,-,-,0,0,17,-,84,24
Cc1[nH]c2ccccc2c1SCC(=O)N1CCCc2ccccc21,0,0,0,0,20,0,0,10
CC(C)OP(=O)(Nc1cccc2ccccc12)OC(C)C,0,0,0,0,12,0,25,12
CCOC(=O)c1cc2c(=O)n3ccccc3nc2n(CCOC)c1=NC(=O)C(C)(C)C,-,0,0,0,10,0,92,35
N#Cc1c(NC(=O)CSc2ncccn2)oc(-c2ccccc2)c1-c1ccccc1,-,0,0,0,0,-,-,-
C=CCOc1ccc2nc(NC(=O)OC)[nH]c2c1,?,0,0,0,7.7,0,0,41
CCNc1nc(N)nc(-c2cc(Cl)ccc2O)n1,-,0,0,0,16.6,0,150.5,93.4
Cc1ccc(OCCN2CCC2(C)C(=O)Nc2ccc3c(c2)OCCO3)cc1 (centres undefined),-,-,-,-,0,-,-,-
Cc1c(C(=O)NCc2ccccc2C(F)(F)F)sc(=O)n1Cc1ccc(F)cc1,-,-,-,-,0,-,-,-
COc1ccc(S(=O)(=O)NC(=O)C2(C)CCN2C(=O)C2CC2)cc1 (centres undefined),-,-,-,-,0,-,-,-
CCOc1ccccc1N1CC(C(=O)Nc2cc(S(=O)(=O)N3CCOCC3)ccc2OC(C)C)CC1=O (centres undefined),-,-,-,-,10.3,-,0,0
O=C(NC(CO)(CO)CO)c1coc(=O)c(Br)c1,-,0,0,0,0,0,-,-
COC(=O)Cc1c(O)ccn(CCc2ccc(OC)c(OC)c2)c1=O,0,0,0,0,0,0,-,-
